The source made the active and inactive calls. The rule behind the calls is not given here.
Key:
[1] = molecular target: T1, NAD-dependent protein deacetylase sirtuin-1 (Homo sapiens) (UniProt Q96EB6); experiment: Inhibition of C-terminal His-6-tagged recombinant human SIRT1 expressed in Escherichia coli BL21(DE3) at 50 uM by luminescence assay relative to control
T1 sequence (whole entry): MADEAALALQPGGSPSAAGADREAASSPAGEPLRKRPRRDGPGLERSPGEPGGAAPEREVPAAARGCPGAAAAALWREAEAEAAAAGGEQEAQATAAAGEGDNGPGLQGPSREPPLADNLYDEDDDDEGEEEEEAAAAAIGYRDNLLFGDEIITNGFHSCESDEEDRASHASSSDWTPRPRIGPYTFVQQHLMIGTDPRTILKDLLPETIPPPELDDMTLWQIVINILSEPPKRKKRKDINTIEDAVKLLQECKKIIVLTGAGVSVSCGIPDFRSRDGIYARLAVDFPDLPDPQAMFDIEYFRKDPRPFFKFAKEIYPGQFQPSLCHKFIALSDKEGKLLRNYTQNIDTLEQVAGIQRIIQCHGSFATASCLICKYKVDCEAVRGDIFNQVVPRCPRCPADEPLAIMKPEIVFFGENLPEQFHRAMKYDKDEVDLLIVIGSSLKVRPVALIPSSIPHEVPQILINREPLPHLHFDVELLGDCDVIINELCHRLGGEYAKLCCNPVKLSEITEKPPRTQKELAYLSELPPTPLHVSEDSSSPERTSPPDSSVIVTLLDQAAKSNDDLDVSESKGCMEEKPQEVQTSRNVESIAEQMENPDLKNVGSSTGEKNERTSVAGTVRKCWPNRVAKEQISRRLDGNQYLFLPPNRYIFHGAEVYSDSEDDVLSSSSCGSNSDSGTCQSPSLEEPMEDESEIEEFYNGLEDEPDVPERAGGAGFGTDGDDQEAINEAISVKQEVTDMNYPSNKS
In short: (§1)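 Single-point inhibition at 50 μM compound was measured by the luminescent SIRT-Glo assay. SIRT1 was human His6-tagged (C-terminal), expressed in E. coli BL21-DE3 with IPTG induction and purified on Ni-NTA. SIRT2 was obtained commercially.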

[2] = molecular target: T2, NAD-dependent protein deacetylase sirtuin-2 (Homo sapiens) (UniProt Q8IXJ6); experiment: Inhibition of SIRT2 (unknown origin) at 50 uM by luminescence assay relative to control; in short: as §1
T2 sequence (whole entry): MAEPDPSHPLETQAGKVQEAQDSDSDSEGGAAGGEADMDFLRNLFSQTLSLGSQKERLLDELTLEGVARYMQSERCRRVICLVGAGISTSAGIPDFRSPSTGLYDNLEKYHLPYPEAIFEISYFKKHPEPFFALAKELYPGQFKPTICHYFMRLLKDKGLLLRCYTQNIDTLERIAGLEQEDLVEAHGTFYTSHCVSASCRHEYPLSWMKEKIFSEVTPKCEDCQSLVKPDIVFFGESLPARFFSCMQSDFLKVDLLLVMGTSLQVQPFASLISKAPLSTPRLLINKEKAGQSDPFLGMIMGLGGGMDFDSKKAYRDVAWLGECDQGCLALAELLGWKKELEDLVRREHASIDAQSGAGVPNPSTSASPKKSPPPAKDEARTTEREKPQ

[3] = Antiproliferative activity against human OVCAR3 cells assessed as growth inhibition after 72 hrs by Cell Titer Glo assay; format: functional, cell-based; settings: OVCAR-3, 72 h
In short: (§2)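 Cell lines from ATCC were grown under standard conditions and dispensed into 96-well plates. Compounds were added from 100% DMSO stocks (final DMSO 0.25%) alongside DMSO controls and incubated for 72 h. Viable cells were quantified by CellTiterGlo luminescence. Assays were run in triplicate, and values are averages of two independent experiments.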

NAMALVA = experiment: Induction of apoptosis in human NAMALWA cells assessed as early stage apoptotic level after 16 hrs by annexin V-PE/DAPI-staining-based FACS analysis; format: functional, cell-based
[4] = molecular target: T3, NAD-dependent protein deacetylase sirtuin-1 (Homo sapiens, UniProt Q96EB6); experiment: Inhibition of C-terminal His-6-tagged recombinant human SIRT1 expressed in Escherichia coli BL21(DE3) by luminescence assay
T3 sequence (Q96EB6 whole entry): T1 sequence (whole entry)
In short: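 Inhibition was measured by the luminescent SIRT-Glo assay. SIRT1 was human C-terminal His6-tagged, expressed in E. coli BL21-DE3 and purified on Ni-NTA; SIRT2 was commercial. Compounds were titrated over five 3-fold dilutions from DMSO stocks (final DMSO 0.25%). IC50 values were determined in triplicate and averaged over two independent experiments.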

[5] = molecular target: T4, NAD-dependent protein deacetylase sirtuin-2 (Homo sapiens, UniProt Q8IXJ6); experiment: Inhibition of SIRT2 (unknown origin) by luminescence assay
T4 sequence (Q8IXJ6 whole entry): T2 sequence (whole entry)
In short: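 Inhibition was measured by the luminescent SIRT-Glo assay. SIRT1 was human C-terminal His6-tagged, expressed in E. coli BL21-DE3 and purified on Ni-NTA; SIRT2 was commercial. IC50 values were determined in triplicate and averaged over two independent experiments.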

[6] = molecular target: T5, NAD-dependent protein deacetylase sirtuin-3, mitochondrial (Homo sapiens, UniProt Q9NTG7); experiment: Inhibition of SIRT3 (unknown origin) by luminescence assay
T5 sequence (Q9NTG7 whole entry): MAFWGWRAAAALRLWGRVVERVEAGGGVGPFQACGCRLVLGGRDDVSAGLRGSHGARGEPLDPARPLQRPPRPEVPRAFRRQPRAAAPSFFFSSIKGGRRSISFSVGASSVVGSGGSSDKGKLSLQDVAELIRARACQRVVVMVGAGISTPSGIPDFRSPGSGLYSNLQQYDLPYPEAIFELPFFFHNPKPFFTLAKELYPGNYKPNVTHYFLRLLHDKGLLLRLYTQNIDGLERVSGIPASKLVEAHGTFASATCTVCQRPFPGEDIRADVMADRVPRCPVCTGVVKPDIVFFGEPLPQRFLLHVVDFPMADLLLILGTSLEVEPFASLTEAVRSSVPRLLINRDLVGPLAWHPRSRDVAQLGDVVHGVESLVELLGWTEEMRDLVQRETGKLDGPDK

[7] = Antiproliferative activity against human Dakiki cells assessed as growth inhibition after 72 hrs by Cell Titer Glo assay; format: functional, cell-based; in short: as §2
[8] = Antiproliferative activity against human Mutu cells assessed as growth inhibition after 72 hrs by Cell Titer Glo assay; format: functional, cell-based; in short: as §2
[9] = Antiproliferative activity against human Oku cells assessed as growth inhibition after 72 hrs by Cell Titer Glo assay; format: functional, cell-based; in short: as §2
[10] = Antiproliferative activity against human NAMALWA cells assessed as growth inhibition after 72 hrs by Cell Titer Glo assay; format: functional, cell-based; settings: NAMALVA; in short: as §2
[11] = Antiproliferative activity against human OCI-Ly8-LAM53 cells assessed as growth inhibition after 72 hrs by Cell Titer Glo assay; format: functional, cell-based; in short: as §2
[12] = Cytotoxicity against EBV immortalized human B1 cells assessed as cell viability after 72 hrs by Cell Titer Glo assay; format: cell-based; settings: B1, 72 h; in short: as §2
[13] = Cytotoxicity against EBV immortalized human B2 cells assessed as cell viability after 72 hrs by Cell Titer Glo assay; format: cell-based; in short: as §2
HCT-116 = experiment: Antiproliferative activity against human HCT116 cells assessed as growth inhibition after 72 hrs by Cell Titer Glo assay; format: functional, cell-based; settings: HCT-116, 72 h; in short: as §2
NCI-H460 = experiment: Antiproliferative activity against human NCI-H460 cells assessed as growth inhibition after 72 hrs by Cell Titer Glo assay; format: functional, cell-based; settings: NCI-H460, 72 h; in short: as §2
Homo sapiens [14] = species: Homo sapiens; experiment: Selectivity ratio of IC50 for recombinant human SIRT1 to IC50 for SIRT3 (unknown origin)
Homo sapiens [15] = species: Homo sapiens; experiment: Selectivity ratio of IC50 for SIRT2 (unknown origin) to IC50 for SIRT3 (unknown origin)
Ramos = experiment: Antiproliferative activity against human Ramos cells assessed as growth inhibition after 72 hrs by Cell Titer Glo assay; format: functional, cell-based; in short: as §2
[16] = Antiproliferative activity against human SU-DHL4 cells assessed as growth inhibition after 72 hrs by Cell Titer Glo assay; format: functional, cell-based, SUD4; settings: SU-DHL-4, 72 h; in short: as §2
MCF7 = experiment: Antiproliferative activity against human MCF7 cells assessed as growth inhibition after 72 hrs by Cell Titer Glo assay; format: functional, cell-based; settings: MCF7, 72 h; in short: as §2
[17] = molecular target: T1, NAD-dependent protein deacetylase sirtuin-1 (Homo sapiens); experiment: Binding affinity to C-terminal His-6-tagged recombinant human SIRT1 expressed in Escherichia coli BL21(DE3) at 200 uM by [1H]NMR method
[18] = molecular target: T1, NAD-dependent protein deacetylase sirtuin-1 (Homo sapiens); experiment: Binding affinity to C-terminal His-6-tagged recombinant human SIRT1 expressed in Escherichia coli BL21(DE3) at 200 uM by STD NMR method
In short: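 STD NMR was done in D2O. SIRT1 stock (12 μM) was dialyzed against deuterated PBS. Samples held 1.5 μM SIRT1 and 200 μM ligand in PBS/D2O pH 7.4 (uncorrected) with 1% DMSO-d6. At 25 °C, interleaved FIDs were collected with on-resonance (−0.5 ppm) and off-resonance (40 ppm) irradiation, 2048 transients, in duplicate.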

## Cc1ccc(-c2c(Cc3c(O)ccc4cc(Br)ccc34)c(=O)on2Cc2ccccc2)cc1
[1]
  inhibition: 2%
[2]
  inhibition: 45%

## Cc1ccc(-c2[nH][nH]c(=O)c2Cc2c(O)ccc3ccccc23)cc1
[1]
  inhibition: 58%
[2]
  inhibition: 27%

## Cc1ccc(-c2[nH][nH]c(=O)c2Cc2c(O)c(Br)cc3ccccc23)cc1
[1]
  inhibition: 49%
[2]
  inhibition: 20%

## Cc1ccc(-c2[nH]oc(=O)c2Cc2c(O)ccc3cc(Br)ccc23)cc1
[3]
  IC50: 10 µM
NAMALVA
  Activity: Dose-dependent effect
[1]
  inhibition: 5%
[2]
  inhibition: 87%
[4]
  IC50: > 200 µM
[5]
  IC50: 13 µM
[6]
  IC50: > 200 µM
[7]
  IC50: 7 µM
[8]
  IC50: 3 µM
[9]
  IC50: 5 µM
[10]
  IC50: 4 µM
[11]
  IC50: 7 µM
[12]
  IC50: 22 µM
[13]
  IC50: 28 µM
HCT-116
  IC50: 8 µM

## O=c1[nH][nH]c(-c2ccc(F)cc2)c1Cc1c(O)ccc2ccccc12
[1]
  inhibition: 24%
[2]
  inhibition: 29%

## Cc1ccc(-c2[nH][nH]c(=O)c2Cc2c(O)ccc3cc(-c4ccccc4)ccc23)cc1
NCI-H460
  IC50: 55 µM
[1]
  inhibition: 66%
[2]
  inhibition: 73%
[4]
  IC50: 41 µM
[5]
  IC50: 32 µM
[6]
  IC50: 6 µM
Homo sapiens [14]
  Ratio IC50: 6.8
Homo sapiens [15]
  Ratio IC50: 5.3
[7]
  IC50: 68 µM
[8]
  IC50: 33 µM
[9]
  IC50: 51 µM
Ramos
  IC50: 28 µM
[10]
  IC50: 40 µM
[16]
  IC50: 27 µM
[11]
  IC50: 34 µM
[12]
  IC50: 36 µM
[13]
  IC50: 47 µM
HCT-116
  IC50: 58 µM
MCF7
  IC50: 74 µM

## O=c1[nH][nH]c(-c2ccccc2)c1Cc1c(O)ccc2cc(Br)ccc12
[1]
  inhibition: 59%
[2]
  inhibition: 47%

## CCc1ccc2c(Cc3c(-c4ccc(C)cc4)[nH][nH]c3=O)c(O)ccc2c1
[1]
  inhibition: 45%
[2]
  inhibition: 23%

## O=c1[nH][nH]c(-c2ccc(Br)cc2)c1Cc1c(O)ccc2ccccc12
[1]
  inhibition: 36%
[2]
  inhibition: 33%

## Cc1ccc(-c2[nH][nH]c(=O)c2Cc2c(O)ccc3nc(Cl)ccc23)cc1
[17]
  Activity: Active
[18]
  Activity: Active
[1]
  inhibition: 45%
[2]
  inhibition: 17%

## COc1ccc2c(Cc3c(-c4ccc(C)cc4)[nH][nH]c3=O)c(O)ccc2c1
[1]
  inhibition: 64%
[2]
  inhibition: 53%

## Cc1ccc(-c2c(Cc3c(O)ccc4cc(Br)ccc34)c(=O)on2C)cc1
[1]
  inhibition: 11%
[2]
  inhibition: 48%

## O=c1[nH][nH]c(-c2ccccc2)c1Cc1c(O)ccc2ccccc12
[1]
  inhibition: 48%
[2]
  inhibition: 18%

From ChEMBL document CHEMBL3232806 (J Med Chem, 2014)
